Experimental data as given in ChEMBL document CHEMBL2331097, “Synthesis of 5,7-disubstituted-4-methyl-7H-pyrrolo[2,3-d]pyrimidin-2-amines as microtubule inhibitors” (Bioorg Med Chem, 2013).
Activity calls are given as the source filed them. The rule behind the calls is not given here.

Assays:
JC = experiment: Modulatory activity at P-gp in mouse JC cells assessed as lowest drug concentration required to increase intracellular [3H]taxol accumulation pretreated for 30 mins prior to [3H]taxol addition measured after 60 mins by liquid scintillation counting analysis; type: cell-based
Summary of the method: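 JC cells were seeded at about 25% confluency and grown 3–4 days to near confluency. Medium was switched to serum-free, and compounds were preincubated for 30 min at 37 °C. About 0.1 µCi [³H]Taxol (75 Ci/mmol) per well followed, for 60 min at 37 °C. Cells were washed twice with ice-cold PBS and lysed in 1% SDS. Intracellular label was counted by liquid scintillation, and the lowest concentration giving maximal accumulation was recorded.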

[1] = Cytotoxicity against mouse JC cells assessed as inhibition of cell survival after 48 hrs by SRB assay; type: functional, cell-based
Summary of the method: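 JC (CRL-2116) cells kept in RPMI-1640 with L-glutamine, 10% FBS and 50 μg/ml gentamicin at 37 °C, 5% CO₂. Cells were seeded at about 20% confluency and left 24 h to attach, then exposed to a range of concentrations for 48 h. Cells were PBS-washed, fixed in 10% trichloroacetic acid and stained with 0.4% SRB in 1% acetic acid. Dye was dissolved in 10 mM Tris and absorbance read at 570 nm.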

| Structure (SMILES) | LED (JC) | IC50 [1] |
| --- | --- | --- |
| COc1ccccc1Sc1cn(Cc2ccccc2)c2nc(N)nc(C)c12 | 1.5 µM | 11 µM |
| COc1ccc(Cn2cc(CCc3cc(OC)c(OC)c(OC)c3)c3c(C)nc(N)nc32)cc1OC | 1.2 µM | 1.5 µM |
| COc1cc(Cn2cc(CCc3cc(OC)c(OC)c(OC)c3)c3c(C)nc(N)nc32)cc(OC)c1 | 1.5 µM | 3 µM |
| COc1ccc(Cn2cc(Sc3ccccc3OC)c3c(C)nc(N)nc32)cc1 | inactive | 2.5 µM |
| Cc1nc(N)nc2c1c(Sc1ccccc1)cn2Cc1ccccc1 | inactive | 4 µM |
| COc1cc(Cn2cc(Sc3cc(OC)c(OC)c(OC)c3)c3c(C)nc(N)nc32)cc(OC)c1OC | inactive | > 100 µM |
| COc1ccc(Sc2cn(Cc3ccccc3)c3nc(N)nc(C)c23)cc1 | inactive | 10 µM |
| Cc1nc(N)nc2c1c(Sc1ccc(Cl)cc1)cn2Cc1ccccc1 | inactive | 7.5 µM |
